Measurements taken from ChEMBL document CHEMBL3525963, “Tissue distribution and elimination of [14C]apixaban in rats” (Drug Metab Dispos, 2011).

Tests used:
Conditions in all cases: in vivo
Rattus norvegicus [1] = assay: Biodistribution in male Sprague-Dawley rat brown fat at 5 mg/kg, po administered as single dose measured after 24 hrs; assay type: ADME, organism-based, Brown adipose tissue; parameters: dose 5 mg/kg, dosed compound name [14C]-apixaban, route oral
Procedure, shortened: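 Fasted male SD rats (225-252 g) each received one oral gavage dose of [14C]apixaban, 5 mg/kg (100 μCi/kg), in 0.5% Tween 80/Labrafil vehicle. One rat was killed per time point, from 0.5 to 168 h. Frozen carcasses were cut into 40 µm sagittal whole-body sections and read by QWBA phosphor imaging against [14C]glucose calibrants. Results are in µg apixaban eq/g; BLQ <0.037 µg eq/g.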

Rattus norvegicus [2] = assay: Biodistribution in female Sprague-Dawley rat pituitary gland at 5 mg/kg, po administered as single dose measured after 72 hrs; assay type: ADME, organism-based; parameters: dose 5 mg/kg, dosed compound name [14C]-apixaban, route oral
Procedure, shortened: (§1)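 Quantitative whole-body autoradiography was run after a single 5 mg/kg (100 μCi/kg) oral gavage to fasted female or pregnant SD rats, one rat per time point. Carcasses were frozen in hexane/dry ice, and 40 µm sagittal sections were dried at −20°C for at least 48 h. Sections were exposed to a phosphor plate alongside [14C]glucose standards (0.001–6.5 µCi/g). Results are µg eq/g, with LLOQ 0.037 µg eq/g.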

Lung [3] = assay: Biodistribution in female Sprague-Dawley rat lung at 5 mg/kg, po administered as single dose measured after 72 hrs; assay type: ADME, organism-based; parameters: dose 5 mg/kg, dosed compound name [14C]-apixaban, route oral; procedure, shortened: as §1
Blood [4] = assay: Cmax in male Sprague-Dawley rat blood at 5 mg/kg, po administered as single dose; assay type: ADME, organism-based; parameters: dose 5 mg/kg, dosed compound name [14C]-apixaban, route oral
Procedure, shortened: (§2)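 Fasted male, female or pregnant SD rats received a single oral gavage of 5 mg/kg (100 μCi/kg) in 0.5% Tween 80/Labrafil. One rat was killed per time point, up to 168 h (48 h for pregnant). Blood was collected into K3EDTA. Blood radioactivity came from autoradiogram or LSC data, and Cmax was taken from the concentration-time profile.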

Muscle tissue [5] = assay: Biodistribution in pregnant Sprague-Dawley rat muscle at 5 mg/kg, po administered as single dose measured after 8 hrs; assay type: ADME, organism-based; parameters: dose 5 mg/kg, dosed compound name [14C]-apixaban, route oral
Lung [6] = assay: Biodistribution in male Sprague-Dawley rat lung at 5 mg/kg, po administered as single dose measured after 0.5 hrs; assay type: ADME, organism-based; parameters: dose 5 mg/kg, dosed compound name [14C]-apixaban, route oral
Procedure, shortened: (§3)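 [14C]apixaban (1.0 mg/mL, 20 μCi/mL) in 0.5% Tween 80 in Labrafil, given by oral gavage at 100 μCi/kg to male rats (225-252 g) fasted overnight through 4 h post-dose. One rat per time point. Carcasses frozen in hexane/dry ice and cut into 40 µm sagittal sections. QWBA read on phosphor plates against [14C]glucose standards, reported as µg eq/g. LLOQ 0.037 µg eq/g.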

Brain = assay: Biodistribution in pregnant Sprague-Dawley rat brain at 5 mg/kg, po administered as single dose measured after 4 hrs; assay type: ADME, organism-based; parameters: dose 5 mg/kg, dosed compound name [14C]-apixaban, route oral
Rattus norvegicus [7] = assay: Biodistribution in male Sprague-Dawley rat salivary gland at 5 mg/kg, po administered as single dose measured after 4 hrs; assay type: ADME, organism-based; parameters: dose 5 mg/kg, dosed compound name [14C]-apixaban, route oral
Thymus = assay: Biodistribution in female Sprague-Dawley rat thymus at 5 mg/kg, po administered as single dose measured after 0.5 hrs; assay type: ADME, organism-based; parameters: dose 5 mg/kg, dosed compound name [14C]-apixaban, route oral
Procedure, shortened: (§4)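 [¹⁴C]Apixaban given by oral gavage at 5 mg/kg (100 μCi/kg) in 0.5% Tween 80 in Labrafil (1.0 mg/mL dosing solution) to rats fasted overnight through 4 h post-dose. One rat per time point; carcass frozen in hexane/dry ice. Quantitative whole-body autoradiography used 40 µm sagittal sections and a phosphor imaging plate calibrated with [¹⁴C]glucose standards (0.001–6.5 μCi/g). Read-out in µg eq apixaban/g; LLOQ 0.037 μg eq/g.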

Rattus norvegicus [8] = assay: Biodistribution in pregnant Sprague-Dawley rat salivary gland at 5 mg/kg, po administered as single dose measured after 4 hrs; assay type: ADME, organism-based; parameters: dose 5 mg/kg, dosed compound name [14C]-apixaban, route oral
Spleen [9] = assay: Biodistribution in pregnant Sprague-Dawley rat spleen at 5 mg/kg, po administered as single dose measured after 0.5 hrs; assay type: ADME, organism-based; parameters: dose 5 mg/kg, dosed compound name [14C]-apixaban, route oral
Rattus norvegicus [10] = assay: Biodistribution in male Sprague-Dawley rat brown fat at 5 mg/kg, po administered as single dose measured after 8 hrs; assay type: ADME, organism-based, Brown adipose tissue; parameters: dose 5 mg/kg, dosed compound name [14C]-apixaban, route oral
Procedure, shortened: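 Fasted male rats, 225-252 g, received [14C]apixaban by single oral gavage at 100 μCi/kg in 0.5% Tween 80/Labrafil. One rat was killed per time point and the carcass frozen. Tissue radioactivity was quantified by QWBA (40 µm sagittal sections, phosphor plate, [14C]glucose calibration) as µg eq apixaban/g, with LLOQ 0.037 μg eq/g.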

Pancreas [11] = assay: Biodistribution in male Sprague-Dawley rat pancreas at 5 mg/kg, po administered as single dose measured after 1 hr; assay type: ADME, organism-based; parameters: dose 5 mg/kg, dosed compound name [14C]-apixaban, route oral; procedure, shortened: as §3
Spleen [12] = assay: Biodistribution in female Sprague-Dawley rat spleen at 5 mg/kg, po administered as single dose measured after 72 hrs; assay type: ADME, organism-based; parameters: dose 5 mg/kg, dosed compound name [14C]-apixaban, route oral; procedure, shortened: as §1
Rattus norvegicus [13] = assay: Biodistribution in pregnant Sprague-Dawley rat brown fat at 5 mg/kg, po administered as single dose measured after 24 hrs; assay type: ADME, organism-based, Brown adipose tissue; parameters: dose 5 mg/kg, dosed compound name [14C]-apixaban, route oral
Procedure, shortened: (§5)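 Fasted pregnant SD rats (n=6, 270-319 g) each received one oral gavage dose of [14C]apixaban, 5 mg/kg (100 μCi/kg), in 0.5% Tween 80/Labrafil. One rat was killed at each of 0.5, 1, 4, 8, 24 and 48 h. Carcasses were frozen in hexane/dry ice, cut into 40 µm sagittal sections, exposed to phosphor plates and quantified against [14C]glucose standards as µg eq/g. LLOQ was 0.037 µg eq/g.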

Liver = assay: Biodistribution in pregnant Sprague-Dawley rat liver at 5 mg/kg, po administered as single dose measured after 48 hrs; assay type: ADME, organism-based; parameters: dose 5 mg/kg, dosed compound name [14C]-apixaban, route oral; procedure, shortened: as §5
Rattus norvegicus [14] = assay: Biodistribution in pregnant Sprague-Dawley rat salivary gland at 5 mg/kg, po administered as single dose measured after 0.5 hrs; assay type: ADME, organism-based; parameters: dose 5 mg/kg, dosed compound name [14C]-apixaban, route oral
Blood [15] = assay: AUC (0 to infinity) in lactating Sprague-Dawley rat blood at 5 mg/kg, po administered as single dose; assay type: ADME, organism-based; parameters: time infinity, dose 5 mg/kg, dosed compound name [14C]-apixaban, route oral
Rattus norvegicus [16] = assay: Biodistribution in pregnant Sprague-Dawley rat salivary gland at 5 mg/kg, po administered as single dose measured after 1 hr; assay type: ADME, organism-based; parameters: dose 5 mg/kg, dosed compound name [14C]-apixaban, route oral
Harderian gland [17] = assay: Biodistribution in pregnant Sprague-Dawley rat harderian gland at 5 mg/kg, po administered as single dose measured after 4 hrs; assay type: ADME, organism-based; parameters: dose 5 mg/kg, dosed compound name [14C]-apixaban, route oral
Rattus norvegicus [18] = assay: Biodistribution in pregnant Sprague-Dawley rat brown fat at 5 mg/kg, po administered as single dose measured after 0.5 hrs; assay type: ADME, organism-based, Brown adipose tissue; parameters: dose 5 mg/kg, dosed compound name [14C]-apixaban, route oral
Lung [19] = assay: Biodistribution in male Sprague-Dawley rat lung at 5 mg/kg, po administered as single dose measured after 4 hrs; assay type: ADME, organism-based; parameters: dose 5 mg/kg, dosed compound name [14C]-apixaban, route oral; procedure, shortened: as §3
Lung [20] = assay: Biodistribution in pregnant Sprague-Dawley rat lung at 5 mg/kg, po administered as single dose measured after 48 hrs; assay type: ADME, organism-based; parameters: dose 5 mg/kg, dosed compound name [14C]-apixaban, route oral
Procedure, shortened: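 Pregnant SD rats (270-319 g) were fasted overnight and given one oral gavage of 5 mg/kg (100 μCi/kg) in 0.5% Tween 80 in Labrafil. One rat was euthanized per time point (0.5, 1, 4, 8, 24, 48 h) and the carcass frozen. 40 µm sagittal sections were phosphor-imaged against [14C]glucose standards and results reported as µg eq/g; LLOQ 0.037 µg eq/g.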

Harderian gland [21] = assay: Biodistribution in male Sprague-Dawley rat harderian gland at 5 mg/kg, po administered as single dose measured after 4 hrs; assay type: ADME, organism-based; parameters: dose 5 mg/kg, dosed compound name [14C]-apixaban, route oral; procedure, shortened: as §4
Blood [22] = assay: Cmax in female Sprague-Dawley rat blood at 5 mg/kg, po administered as single dose; assay type: ADME, organism-based; parameters: dose 5 mg/kg, dosed compound name [14C]-apixaban, route oral; procedure, shortened: as §2
Pancreas [23] = assay: Biodistribution in male Sprague-Dawley rat pancreas at 5 mg/kg, po administered as single dose measured after 24 hrs; assay type: ADME, organism-based; parameters: dose 5 mg/kg, dosed compound name [14C]-apixaban, route oral; procedure, shortened: as §3
Muscle tissue [24] = assay: Biodistribution in female Sprague-Dawley rat muscle at 5 mg/kg, po administered as single dose measured after 24 hrs; assay type: ADME, organism-based; parameters: dose 5 mg/kg, dosed compound name [14C]-apixaban, route oral; procedure, shortened: as §1

Radiolabel recovery (Rattus norvegicus [2]): Not detected assumed BLQ | Cmax (Blood [4]): 1180 ngequiv/g | Radiolabel recovery (Muscle tissue [5]): 0.05 ugequiv/g | Radiolabel recovery (Lung [6]): 0.57 ugequiv/g | Radiolabel recovery (Brain): < 0.037 ugequiv/g | Radiolabel recovery (Rattus norvegicus [7]): 0.54 ugequiv/g | Radiolabel recovery (Thymus): 0.2 ugequiv/g | Radiolabel recovery (Rattus norvegicus [8]): 1.03 ugequiv/g | Radiolabel recovery (Spleen [9]): 0.46 ugequiv/g | Radiolabel recovery (Rattus norvegicus [10]): 0.07 ugequiv/g | Radiolabel recovery (Pancreas [11]): 0.62 ugequiv/g | Radiolabel recovery (Spleen [12]): Not detected assumed BLQ | Radiolabel recovery (Rattus norvegicus [13]): Not detected assumed BLQ | Radiolabel recovery (Liver): Not detected assumed BLQ | Radiolabel recovery (Rattus norvegicus [14]): 0.73 ugequiv/g | AUC (Blood [15]): 1960 ngequiv.hr/g | Radiolabel recovery (Rattus norvegicus [16]): 0.95 ugequiv/g | Radiolabel recovery (Harderian gland [17]): 1.1 ugequiv/g | Radiolabel recovery (Rattus norvegicus [18]): 1.08 ugequiv/g | Radiolabel recovery (Lung [19]): 0.64 ugequiv/g | Radiolabel recovery (Lung [20]): Not detected assumed BLQ | Radiolabel recovery (Harderian gland [21]): 0.42 ugequiv/g | Cmax (Blood [22]): 880 ngequiv/g | Radiolabel recovery (Pancreas [23]): < 0.037 ugequiv/g | Radiolabel recovery (Muscle tissue [24]): Not detected assumed BLQ
SMILES: COc1ccc(-n2nc(C(N)=O)c3c2C(=O)N(c2ccc(N4CCCC[14C]4=O)cc2)CC3)cc1
Radiolabel recovery (Rattus norvegicus [1]): Not sampled as not visualised in autoradiograph | Radiolabel recovery (Lung [3]): Not sampled as not visualised in autoradiograph
